# Experimental data published in article PMC6430907 (Journal of Veterinary Internal Medicine, 2019).
# System: dogs with compensated CHF caused by MMVD
# Assay: Urine output
# Format: in vivo, dog
# Procedure, shortened: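 Crossover design in 7 male dogs with ACVIM stage C CHF from MMVD, treated in fixed order with a 2-week washout. Baseline UOP was measured at the end of a 1-h control period. […] UOP was log-transformed and analysed by linear mixed modelling (REML, least square differences).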
smiles,measurement,setting,value
"NS(=O)(=O)c1cc(C(=O)O)c(NCc2ccco2)cc1Cl [FRUS, furosemide]",increase in median UOP compared to baseline at maximal effect,"1 hour after treatment, median of 7 dogs",1246%
same,change in urine output (UOP) from baseline,"BNP 5 μg/kg SC, FRUS 2 mg/kg SC, or both, 1, 2, 3 hours, 7 dogs",increased significantly
same,time after treatment of maximal effect on UOP,furosemide 2 mg/kg SC with or without BNP 5 μg/kg SC,1 h
